Results as given in ChEMBL document CHEMBL2417407, “Regioselective synthesis of phenanthrenes and evaluation of their anti-oxidant based anti-inflammatory potential” (Eur J Med Chem, 2013).
Values after ≈ are worked out from the molar mass of the structure shown.

What was measured:
[1] = tested on: THP-1; assay: Cytotoxicity against human THP1 cells assessed as cell viability at 1 uM after 24 hrs by CCK-8 assay relative to untreated control; assay type: cell-based; conditions: thp-1, 24 h
Method in brief: (§1)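 THP-1 cells were seeded at 2 × 10⁵ cells/well and exposed to compound in serum-free medium for 24 h at 37 °C under 5% CO2. CCK-8 reagent was then added for 2 h and absorbance was read at 450 nm. Relative viability was calculated as absorbance of treated cells divided by absorbance of untreated cells. Triplicates, two independent experiments.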

[2] = tested on: THP-1; assay: Cytotoxicity against human THP1 cells assessed as cell viability at 10 uM after 24 hrs by CCK-8 assay relative to untreated control; assay type: cell-based; conditions: thp-1, 24 h; method in brief: as §1
[3] = tested on: THP-1; assay: Cytotoxicity against human THP1 cells assessed as cell viability at 50 uM after 24 hrs by CCK-8 assay relative to untreated control; assay type: cell-based; conditions: thp-1, 24 h; method in brief: as §1
[4] = tested on: THP-1; assay: Cytotoxicity against human THP1 cells assessed as cell viability at 100 uM after 24 hrs by CCK-8 assay relative to untreated control; assay type: cell-based; conditions: thp-1, 24 h; method in brief: as §1
[5] = tested on: THP-1; assay: Antiinflammatory activity in human THP1 cells assessed as inhibition of LPS-stimulated TNF-alpha release at 1 uM incubated for 1 hr prior to LPS challenge measured after 24 hrs by sandwich ELISA relative to untreated control; assay type: functional
Method in brief: (§2)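 THP-1 cells were grown in RPMI 1640 with 10% heat-inactivated FBS, 1% non-essential amino acids, 1% glutamine, penicillin and streptomycin at 37 °C under 5% CO2. They were seeded at 2 × 10⁵ cells/well and pretreated with compound for 1 h in serum-free medium. LPS (E. coli O55:B5, 250 ng/mL) was then added for 24 h at 37 °C. Supernatant TNF-α was measured by sandwich ELISA, with LPS-stimulated cells taken as 0% inhibition. Triplicates, two independent experiments.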

[6] = tested on: THP-1; assay: Antiinflammatory activity in human THP1 cells assessed as inhibition of LPS-stimulated TNF-alpha release at 10 uM incubated for 1 hr prior to LPS challenge measured after 24 hrs by sandwich ELISA relative to untreated control; assay type: functional; method in brief: as §2
[7] = tested on: THP-1; assay: Antiinflammatory activity in human THP1 cells assessed as inhibition of LPS-stimulated TNF-alpha release at 50 uM incubated for 1 hr prior to LPS challenge measured after 24 hrs by sandwich ELISA relative to untreated control; assay type: functional; method in brief: as §2
[8] = tested on: THP-1; assay: Antiinflammatory activity in human THP1 cells assessed as inhibition of LPS-stimulated TNF-alpha release at 100 uM incubated for 1 hr prior to LPS challenge measured after 24 hrs by sandwich ELISA relative to untreated control; assay type: functional; method in brief: as §2
[9] = Antioxidant activity assessed as ABTS free radical scavenging activity after 1 min; assay type: functional
Method in brief: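 ABTS radical cation was generated from 7 mM ABTS stock and 2.45 mM potassium persulfate (final) left 16 h in the dark at room temperature. Working solution (1.0 mL) was added to the compound in methanol, giving final 1–100 µg/mL. Absorbance at 734 nm was read after exactly 1 min. Percent scavenging was calculated from absorbances as in the DPPH assay.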

[10] = tested on: Radical scavenging activity; assay: Antioxidant activity assessed as DPPH free radical scavenging activity after 30 mins; assay type: functional
Method in brief: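 Compound solution was mixed with 316 µM DPPH solution, giving final compound concentrations of 1, 5, 12.5, 25, 50 and 100 µg/mL. The mixture was shaken 1 min and incubated at 37 °C for 30 min. Absorbance was read at 517 nm and percent scavenging was calculated as [1 − (A1 − A2)/A0] × 100.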

[11] = Antioxidant activity assessed as galvinoxyl free radical scavenging activity after 20 mins; assay type: functional
[12] = tested on: THP-1; assay: Antiinflammatory activity in human THP1 cells assessed as inhibition of LPS-stimulated TNF-alpha release incubated for 1 hr prior to LPS challenge measured after 24 hrs by sandwich ELISA; assay type: functional, cell-based; method in brief: as §2

SMILES | IC50 [9] [µg/mL] | IC50 [10] [µg/mL] | IC50 [11] [µg/mL] | fold change (FC) [1] | fold change (FC) [2] | fold change (FC) [3] | fold change (FC) [4] | inhibition at 1 µM [5] [%] | inhibition at 10 µM [6] [%] | inhibition at 50 µM [7] [%] | inhibition at 100 µM [8] [%] | inhibition [12]
Cc1cc(C(C)(C)C)c(O)c(C(C)(C)C)c1 [BUTYLATED HYDROXYTOLUENE] | 36.11 (≈ 164 µM) | 31.51 (≈ 143 µM) | 43.7 (≈ 198 µM) |  |  |  |  |  |  |  |  | 
COc1cc(/C=C/C(=O)CC(=O)/C=C/c2ccc(O)c(OC)c2)ccc1O [CURCUMIN] | 28.3 (≈ 76.8 µM) | 11.41 (≈ 31 µM) | 17.03 (≈ 46.2 µM) | 1.8 | 1.5 | 0.9 | 0.5 | 1.5 | 38 | 95.5 | 102 | Dose-dependent effect
Oc1cc(O)c2c(c1)OC(c1ccc(O)c(O)c1)C(O)C2 (stereo unspecified) [CATECHIN] | 11.46 (≈ 39.5 µM) | 15.6 (≈ 53.7 µM) | 18.03 (≈ 62.1 µM) |  |  |  |  |  |  |  |  | 
O=C1O[C@H]([C@@H](O)CO)C(O)=C1O [ASCORBIC ACID] | 29.17 (≈ 166 µM) | 15.12 (≈ 85.8 µM) | 5.23 (≈ 29.7 µM) |  |  |  |  |  |  |  |  | 
COc1cc2ccc3cc(O)ccc3c2c(OC)c1O | 13.39 (≈ 49.5 µM) | 11.18 (≈ 41.4 µM) | 11.79 (≈ 43.6 µM) | 1.4 | 1.3 | 1.1 | 1 | 3.5 | 15.5 | 34 | 67.5 | Dose-dependent effect

More lines, main results first:

IC50 [9] [µg/mL] | IC50 [10] [µg/mL] | IC50 [11] [µg/mL] | SMILES | fold change (FC) [1] | fold change (FC) [2] | fold change (FC) [3] | fold change (FC) [4] | inhibition at 1 µM [5] [%] | inhibition at 10 µM [6] [%] | inhibition at 50 µM [7] [%] | inhibition at 100 µM [8] [%] | inhibition [12]
> 100 | > 100 | > 100 | c1ccc2c(c1)CCc1ccccc1-2 | 1.6 | 1.5 | 1.3 | 1.2 | 0 | 0 | 5 | 14.5 | 
15.62 (≈ 57.4 µM) | 32.5 (≈ 119 µM) | 17.04 (≈ 62.6 µM) | COc1ccc2c(c1O)CCc1cc(O)cc(OC)c1-2 | 1.3 | 1.3 | 1.2 | 1 | 19.5 | 31 | 70 | 83 | Dose-dependent effect
16.98 (≈ 62.4 µM) | 27.8 (≈ 102 µM) | 17.97 (≈ 66 µM) | COc1cc(O)c2c(c1)CCc1c-2ccc(OC)c1O | 1.5 | 1.4 | 1.2 | 1.1 | 9 | 30 | 79 | 94 | Dose-dependent effect
11.72 (≈ 43 µM) | 10.28 (≈ 37.8 µM) | 11.66 (≈ 42.8 µM) | COc1cc2c(c(OC)c1O)-c1ccc(O)cc1CC2 [FLAVANTHRIDIN] | 1.4 | 1.4 | 1.3 | 1.2 | 8 | 17.5 | 47 | 64 | Dose-dependent effect
> 100 | > 100 | > 100 | c1ccc2c(c1)ccc1ccccc12 [PHENANTHRENE] | 1.4 | 1.3 | 1.2 | 1.1 | 0 | 0 | 6 | 8.5 | 
